Bioassay records from PubChem BioAssay.
Rows were chosen to be rich in hits. Some 1.5% of all compounds tested hit in one or more screens of this group.
PG9 Ab binder: binders of HIV-1 gp120 antibody PG9, primary screen, biochemical, TR-FRET | TR-FRET gp120-PG9 antibody binding | inhibition, % at 6.7 µM | actives 0.43% (n = 360,000) | AID 624416, 2012; in the data active means inhibition above about 8.5%
NR2E3 ag-1: inhibitors of NR2E3-RetCOR corepressor binding, primary screen, NR2E3 agonist project, biochemical, TR-FRET, GST-NR2E3, biotin-RetCOR | Photoreceptor-specific nuclear receptor (Homo sapiens), Q9Y5X4 | 1536-well | actives 0.12% (n = 320,000) | inhibition of corepressor binding, % at 4.78 µM;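 active means percent inhibition above the cutoff of mean plus 3 SD of all tested compounds, set per screening campaign, cut at about 20% in these data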
Target sequence (Q9Y5X4 whole entry, looked up): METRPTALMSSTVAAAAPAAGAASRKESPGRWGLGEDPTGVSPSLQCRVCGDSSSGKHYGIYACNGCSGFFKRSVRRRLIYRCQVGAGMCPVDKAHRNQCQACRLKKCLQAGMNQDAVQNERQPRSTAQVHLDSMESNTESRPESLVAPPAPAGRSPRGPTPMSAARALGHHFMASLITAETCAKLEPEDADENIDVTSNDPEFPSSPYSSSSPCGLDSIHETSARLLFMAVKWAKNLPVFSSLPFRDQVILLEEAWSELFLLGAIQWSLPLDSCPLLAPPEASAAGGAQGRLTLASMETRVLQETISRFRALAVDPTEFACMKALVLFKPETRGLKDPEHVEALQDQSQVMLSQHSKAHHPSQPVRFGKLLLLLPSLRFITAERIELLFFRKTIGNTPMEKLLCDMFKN
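Material: NR2E3–RetCOR corepressor complex / Incubation: Compound–protein incubation for 5 h at 4 °C / Dosing: compound at 4.8 µM, single dose / Detection: time-resolved FRET / Benchmarks: high control biotin, low control 0.6% DMSO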
NR2E3 ag-2: NR2E3 agonists in two-hybrid cells, primary screen, cell-based, luminescence, CHO-S, Gal4-NCOR/VP16-NR2E3; AID 602229, 2012; inhibition of corepressor binding, % at 3.98 µM; luciferase; actives 0.35% (n = 360,000);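 active means inhibition above the mean of all tested compounds plus 3 SD, cut at about 70% in these data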;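 further: higher means lower luciferase signal from less NR2E3 corepressor binding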
Rev-erbA mod: modulators of Rev-erb alpha DNA binding, primary screen, biochemical, FITC-DNA, fluorescence polarization, uHTS; actives 0.79% (n = 370,000); activity, % at 10 µM; Rev-erbα–FITC-DNA binding, 90 min;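 active means activity above about 14%, limit read from the data; passing the limit was not always enough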
NR1D1 mod conf: modulators of Rev-erb alpha DNA binding, confirmation, biochemical, FITC-DNA, fluorescence polarization, single point; shares compounds with Rev-erbA mod; 90 min; activation, % at 25 µM; actives 61% (n = 3,000); AID 1259319, 2017;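 active means activation at or above a set limit, or at least 3 SD above the negative control mean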
RORg counter: modulation of RORgamma DNA binding, dose response, counter-screen for Rev-erb alpha modulator project, biochemical, fluorescence polarization, FITC-DNA. shares compounds with Rev-erbA mod. purified RORgamma protein-FITC-DNA binding. IC50, µM. actives 8% (n = 910). AID 1259320, 2017;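 active means Compounds whose fitted half-maximal concentration for disrupting protein-DNA binding is below 10 micromolar; the record names Rev-erb in its text, so the target is in doubt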
Hits are given with their value.

How did CCOc1ccc(CCNC(=O)C2CCCCC2)cc1OCC do in these assays?
Rev-erbA mod: inactive

How did NNc1nnc2c3cc(F)ccc3n(Cc3ccccc3)c2n1 do in these assays?
PG9 Ab binder: inactive; NR2E3 ag-1: inactive; NR2E3 ag-2: inactive; Rev-erbA mod: inactive

How did COc1ccc(C(=O)N=C2SC3CS(=O)(=O)CC3N2c2ccc(N(C)C)cc2)cc1OC (stereo not given) do in these assays?
PG9 Ab binder: inactive; NR2E3 ag-1: inactive; NR2E3 ag-2: inactive; Rev-erbA mod: 53; NR1D1 mod conf: inactive

What do the screens show for `CCCN1C(=O)/C(=C/c2c(NCCCOCC)nc3c(C)cccn3c2=O)SC1=S`?
PG9 Ab binder: inactive; NR2E3 ag-2: inactive; Rev-erbA mod: inactive

What do the screens show for `COC(=O)C1=C(C(=O)OC)[C@@]2([C@@H](Cc3ccc(C)cc3)Nc3ccccc3)C=C[C@@H]1O2`?
Rev-erbA mod: inactive

Results for O=C(/C=C(\Nc1ccccc1)c1ccccc1)c1ccccc1 ?
PG9 Ab binder: inactive; Rev-erbA mod: inactive

Results for O=c1ccsc2ccccc12 ?
PG9 Ab binder: inactive; NR2E3 ag-2: inactive; Rev-erbA mod: inactive

How did CN(C)/C=N/c1c(C#N)cnn1-c1nc2ccccc2s1 do in these assays?
PG9 Ab binder: inactive; NR2E3 ag-1: inactive; NR2E3 ag-2: inactive; Rev-erbA mod: 49.8; NR1D1 mod conf: 19.3

What do the screens show for `CCc1cc2c(SCC(=O)c3ccccc3)ncnc2s1`?
PG9 Ab binder: inactive; NR2E3 ag-1: inactive; NR2E3 ag-2: inactive; Rev-erbA mod: inactive

Results for CCOC(=O)c1cc2c(nc1NC(=S)NCc1ccccc1)CCCC2 ?
PG9 Ab binder: inactive; NR2E3 ag-1: inactive; NR2E3 ag-2: inactive; Rev-erbA mod: 38; NR1D1 mod conf: 23

What do the screens show for `COc1ccc(-c2cc(-c3ccccc3)nc(SCC(=O)Nc3ncc(C)s3)c2C#N)cc1`?
PG9 Ab binder: inactive; NR2E3 ag-1: inactive; NR2E3 ag-2: inactive; Rev-erbA mod: 38.9; NR1D1 mod conf: inactive

Results for CSc1nc(-c2ccc(C)cc2)nc(N)c1C#N ?
PG9 Ab binder: inactive; NR2E3 ag-1: inactive; NR2E3 ag-2: inactive; Rev-erbA mod: 31; NR1D1 mod conf: inactive

What do the screens show for `Cc1ccc(OCC(=O)N2CCC(C)CC2)c([N+](=O)[O-])n1`?
PG9 Ab binder: inactive; NR2E3 ag-1: inactive; NR2E3 ag-2: inactive; Rev-erbA mod: inactive

Results for COc1ccc(C2CC(c3cccs3)=NN2C(=O)CSC2=NCCS2)cc1 (stereo not given) ?
PG9 Ab binder: inactive; NR2E3 ag-1: inactive; NR2E3 ag-2: inactive; Rev-erbA mod: 14.4; NR1D1 mod conf: inactive

How did Cc1nnc(SCC(=O)NC2CCCCC2)n(N)c1=O do in these assays?
NR2E3 ag-1: inactive; NR2E3 ag-2: inactive; Rev-erbA mod: inactive

Results for c1ccc(-c2nc(SCc3nc4ccccc4[nH]3)c3oc4ccccc4c3n2)cc1 ?
PG9 Ab binder: inactive; NR2E3 ag-2: inactive; Rev-erbA mod: 46.3; NR1D1 mod conf: 45.0; RORg counter: inactive

How did NC1=NS(=O)(=O)Nc2ccccc21 do in these assays?
Rev-erbA mod: inactive

How did CCc1nc(OCc2ccccc2)c2sc3nc4c(cc3c2n1)COC(C)(C)C4 do in these assays?
PG9 Ab binder: inactive; NR2E3 ag-1: inactive; NR2E3 ag-2: inactive; Rev-erbA mod: inactive

How did NS(=O)(=O)c1ccc(CCNC(=O)c2ccc(Cn3c(=O)[nH]c4ccccc4c3=O)cc2)cc1 do in these assays?
PG9 Ab binder: inactive; NR2E3 ag-1: inactive; NR2E3 ag-2: inactive; Rev-erbA mod: 19.3; NR1D1 mod conf: inactive
